In ChEMBL document CHEMBL4219233, “Discovery and evaluation of nNav1.5 sodium channel blockers with potent cell invasion inhibitory activity in breast cancer cells” (Bioorg Med Chem, 2018):
pIC50: −log10 of the molar value.

Columns and labels:
[1] = Cytotoxicity against human MDA-MB-231 cells assessed as reduction in cell viability after 24 hrs by MTS assay; type: cell-based
How it was run: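 Cells are seeded at 10^4/well in 5% FBS/DMEM and grown 24 h at 37 °C, 5% CO2. They are then exposed 24 h to 1, 5, 10 or […] μM compound or vehicle (0.25% DMSO in PBS), with 5 wells per concentration. MTS is added for 30 min and absorbance read at 490 nm. The maximum non-toxic concentration is judged against vehicle, mean of five repeats.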

[2] = target: T1, Sodium channel protein type 5 subunit alpha (Homo sapiens, UniProt Q14524); test: Inhibition of neonatal Nav1.5 in human MDA-MB-231 cells assessed as reduction in inward sodium peak current at 10 uM at -100 mV holding potential after 5 to 10 mins by whole cell patch clamp method relative to control; type: cell-based; conditions: MDA-MB-231, human
How it was run: (§1)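 Whole-cell voltage clamp is used, with capacitance and series resistance compensated 60% and P/2 leak subtraction. Cells are perifused with PSS (mM: NaCl 140, KCl 4, MgCl2 1, CaCl2 2, NaH2PO4 0.33, glucose 11.1, HEPES 10; pH 7.4), with or without compound (final 0.2% DMSO), for 5–10 min. Peak INa is evoked by 30 ms steps from −100 to −5 mV. Percent block is taken from peak current. The concentration-response over 0.1–100 μM is Hill-fitted.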
Target sequence in this assay (Q14524 whole entry, the tested form may be a part): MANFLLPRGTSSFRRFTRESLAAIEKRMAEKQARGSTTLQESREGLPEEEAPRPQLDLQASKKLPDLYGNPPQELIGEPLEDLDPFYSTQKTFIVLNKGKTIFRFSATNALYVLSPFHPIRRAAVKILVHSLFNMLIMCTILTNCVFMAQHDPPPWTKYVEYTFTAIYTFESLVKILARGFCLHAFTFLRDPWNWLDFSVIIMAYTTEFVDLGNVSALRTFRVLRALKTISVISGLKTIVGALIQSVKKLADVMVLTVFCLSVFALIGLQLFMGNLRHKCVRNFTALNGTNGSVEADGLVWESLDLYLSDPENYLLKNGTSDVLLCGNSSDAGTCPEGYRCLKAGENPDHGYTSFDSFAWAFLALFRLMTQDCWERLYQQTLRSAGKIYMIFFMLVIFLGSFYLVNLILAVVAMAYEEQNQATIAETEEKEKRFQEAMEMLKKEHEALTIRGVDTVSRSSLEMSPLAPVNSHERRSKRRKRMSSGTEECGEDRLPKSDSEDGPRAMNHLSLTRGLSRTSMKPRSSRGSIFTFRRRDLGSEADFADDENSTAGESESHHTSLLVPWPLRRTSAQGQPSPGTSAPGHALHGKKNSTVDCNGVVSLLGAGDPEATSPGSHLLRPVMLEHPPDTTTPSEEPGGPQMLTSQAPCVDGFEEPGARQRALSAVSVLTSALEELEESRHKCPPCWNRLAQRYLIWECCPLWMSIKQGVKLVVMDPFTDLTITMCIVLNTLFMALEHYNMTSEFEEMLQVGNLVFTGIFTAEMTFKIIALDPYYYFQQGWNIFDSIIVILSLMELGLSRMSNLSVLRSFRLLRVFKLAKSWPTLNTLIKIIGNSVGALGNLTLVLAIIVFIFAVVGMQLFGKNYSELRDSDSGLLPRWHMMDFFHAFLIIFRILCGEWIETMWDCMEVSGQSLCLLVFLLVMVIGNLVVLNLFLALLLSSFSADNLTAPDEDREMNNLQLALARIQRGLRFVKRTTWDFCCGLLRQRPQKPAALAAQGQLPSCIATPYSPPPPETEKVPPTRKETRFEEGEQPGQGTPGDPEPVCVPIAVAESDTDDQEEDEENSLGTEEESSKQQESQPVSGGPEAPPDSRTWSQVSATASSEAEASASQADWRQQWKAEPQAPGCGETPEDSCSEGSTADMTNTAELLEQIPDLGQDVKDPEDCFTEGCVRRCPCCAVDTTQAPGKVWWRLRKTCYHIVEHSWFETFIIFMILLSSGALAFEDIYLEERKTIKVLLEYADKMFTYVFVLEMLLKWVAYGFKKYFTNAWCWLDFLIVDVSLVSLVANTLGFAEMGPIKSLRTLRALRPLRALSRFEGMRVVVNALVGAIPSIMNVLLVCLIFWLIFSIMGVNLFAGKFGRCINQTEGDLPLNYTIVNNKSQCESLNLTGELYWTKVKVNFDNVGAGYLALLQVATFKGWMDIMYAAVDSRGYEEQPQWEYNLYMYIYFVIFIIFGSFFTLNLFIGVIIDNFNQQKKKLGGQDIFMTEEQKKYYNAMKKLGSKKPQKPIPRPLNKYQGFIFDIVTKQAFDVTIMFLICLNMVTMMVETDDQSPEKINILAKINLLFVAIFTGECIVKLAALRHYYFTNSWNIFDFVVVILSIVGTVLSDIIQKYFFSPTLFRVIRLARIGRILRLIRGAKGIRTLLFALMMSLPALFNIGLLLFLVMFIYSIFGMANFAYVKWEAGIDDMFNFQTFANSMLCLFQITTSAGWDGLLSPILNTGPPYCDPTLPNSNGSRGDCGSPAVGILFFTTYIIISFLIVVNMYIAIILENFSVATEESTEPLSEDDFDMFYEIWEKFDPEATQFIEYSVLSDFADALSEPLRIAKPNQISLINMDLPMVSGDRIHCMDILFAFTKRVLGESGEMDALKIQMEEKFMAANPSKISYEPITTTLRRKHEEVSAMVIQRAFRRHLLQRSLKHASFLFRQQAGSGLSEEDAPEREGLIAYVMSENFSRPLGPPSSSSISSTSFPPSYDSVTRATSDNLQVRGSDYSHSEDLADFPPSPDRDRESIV

[3] = target: T1, Sodium channel protein type 5 subunit alpha; test: Inhibition of neonatal Nav1.5 in human MDA-MB-231 cells assessed as reduction in inward sodium peak current at 1 uM at -100 mV holding potential after 5 to 10 mins by whole cell patch clamp method relative to control; type: cell-based; conditions: MDA-MB-231, human
How it was run: (§2)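 Whole-cell voltage clamp on MDA-MB-231 cells grown in 5% FBS DMEM, with 60% capacitance and series-resistance compensation and P/2 leak subtraction. Cells were perifused with PSS (mM: NaCl 140, KCl 4, MgCl2 1, CaCl2 2, NaH2PO4 0.33, glucose 11.1, HEPES 10; pH 7.4) with 0.2% DMSO, and compound was applied 5–10 min (final 0.1–100 μM). Peak INa was evoked by 30 ms steps from −100 to −5 mV. Percent block was taken against control, followed by wash-out.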
Target sequence in this assay (Q14524 whole entry, the tested form may be a part): as above

MDA-MB-231 [4] = test: Anti-invasive activity against human MDA-MB-231 cells at 1 uM after 24 hrs by Hema staining based microscopic method relative to control; type: functional; conditions: MDA-MB-231, 24 h
How it was run: (§3)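 Matrigel-coated transwell invasion chambers are hydrated 2 h at 37 °C, with 5% FBS/DMEM above and 10% FBS/DMEM below as chemoattractant. 4 × 10^4 cells go in the upper chamber. Compound or vehicle (0.2% DMSO in PBS) is added to both chambers. After 24 h at 37 °C, 5% CO2, invaded cells are fixed, Hema-stained and counted in five membrane regions. Counts are normalized to solvent control, mean ± SD.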

[5] = target: T1, Sodium channel protein type 5 subunit alpha; test: Inhibition of neonatal Nav1.5 in human MDA-MB-231 cells assessed as reduction in inward sodium peak current at -100 mV holding potential after 5 to 10 mins by whole cell patch clamp method; type: cell-based; how it was run: as §1
Target sequence in this assay (Q14524 whole entry, looked up, the tested form may be a part): as the sequence (Q14524 whole entry, the tested form may be a part) above

[6] = target: T1, Sodium channel protein type 5 subunit alpha; test: Inhibition of neonatal Nav1.5 in human MDA-MB-231 cells assessed as reduction in inward sodium peak current at 100 uM at -100 mV holding potential after 5 to 10 mins by whole cell patch clamp method relative to control; type: cell-based; conditions: MDA-MB-231, human; how it was run: as §2
Target sequence in this assay (Q14524 whole entry, the tested form may be a part): as above

[7] = target: T1, Sodium channel protein type 5 subunit alpha; test: Inhibition of neonatal Nav1.5 in human MDA-MB-231 cells assessed as reduction in inward sodium peak current by measuring half activation potential at 10 uM at -100 mV holding potential after 5 to 10 mins by whole cell patch clamp method (reference value: -30.7 +/- 0.9 mV); type: cell-based; conditions: mda-mb-231, 10 µM
Target sequence in this assay (Q14524 whole entry, the tested form may be a part): as above

[8] = target: T1, Sodium channel protein type 5 subunit alpha; test: Inhibition of neonatal Nav1.5 in human MDA-MB-231 cells assessed as reduction in inward sodium peak current by measuring half inactivation potential at 10 uM at -100 mV holding potential after 5 to 10 mins by whole cell patch clamp method (reference value: -66 +/- 2.5 mV); type: cell-based; conditions: mda-mb-231, 10 µM
Target sequence in this assay (Q14524 whole entry, the tested form may be a part): as above

MDA-MB-231 [9] = test: Anti-invasive activity against human MDA-MB-231 cells at 0.1 uM after 24 hrs by Hema staining based microscopic method relative to control; type: functional; conditions: MDA-MB-231, 24 h; how it was run: as §3
[10] = target: T1, Sodium channel protein type 5 subunit alpha; test: Reversible inhibition of neonatal Nav1.5 in human MDA-MB-231 cells assessed as reduction in sodium peak current elecited for membrane depolarization from -100 mV to -5 mV by measuring remaining current amplitude at 0.1 to 100 uM at -100 mV holding potential treated for 5 to 10 mins followed by compound washout by whole cell patch clamp method relative to control
Target sequence in this assay (Q14524 whole entry, the tested form may be a part): as above

[11] = target: T1, Sodium channel protein type 5 subunit alpha; test: Irreversible inhibition of neonatal Nav1.5 in human MDA-MB-231 cells assessed as reduction in sodium peak current elecited for membrane depolarization from -100 mV to -5 mV at -100 mV holding potential treated for 5 to 10 mins followed by compound washout by whole cell patch clamp method relative to control; type: cell-based; how it was run: as §2
[12] = target: T1, Sodium channel protein type 5 subunit alpha; test: Inhibition of neonatal Nav1.5 in human MDA-MB-231 cells assessed as reduction in inward sodium peak current by measuring half activation potential at 10 uM at -100 mV holding potential after 5 to 10 mins by whole cell patch clamp method (reference value: -33 +/- 1.2 mV); type: cell-based; conditions: mda-mb-231, 10 µM
[13] = target: T1, Sodium channel protein type 5 subunit alpha; test: Inhibition of neonatal Nav1.5 in human MDA-MB-231 cells assessed as reduction in inward sodium peak current by measuring half inactivation potential at 10 uM at -100 mV holding potential after 5 to 10 mins by whole cell patch clamp method (reference value: -71.6 +/- 0.4 mV); type: cell-based; conditions: mda-mb-231, 10 µM
MDA-MB-231 [14] = conditions: Homo sapiens, 30 uM

Structure (SMILES)	MNTC at 24 h [1] [µM]	inhibition at 10 µM [2] [%]	inhibition at 1 µM [3] [%]	inhibition at 1 µM (MDA-MB-231 [4]) [%]	pIC50 [5]	inhibition at 100 µM [6] [%]	inhibition at 0.1 µM (MDA-MB-231 [9]) [%]	other results
Fc1ccc(CCCCNCCCN2CCCCC2)cc1	> 25	60	25	28	5.23	> 95	20	V1/2 [7]: -36.8 mV; V1/2 [8]: -77.5 mV; Activity [10]: 17.4%
Fc1ccc(C(CCCNCCCN2CCCCC2)c2ccc(F)cc2)cc1	5	50	34.9	30.3	5.32	> 95	20	inhibition (INH) [11]: Dose-dependent effect; V1/2 [12]: -34.9 mV; V1/2 [13]: -88.6 mV
CC(C)(C)CCCCNCCCN1CCCCC1	10	30						
Fc1ccc(C(CCCNCCc2ccccc2)c2ccc(F)cc2)cc1	10	30						
Fc1ccc(C(CCCNCCCc2ccccc2)c2ccc(F)cc2)cc1	10	30						
NC1=N[C@H](O)[C@H]2[C@H]3O[C@]4(O)O[C@@H]([C@@H](O)[C@@]2(N1)[C@@H]4O)[C@]3(O)CO [TETRODOTOXIN]	30							inhibition (MDA-MB-231 [14]): 31.5%
